The source of these data is ChEMBL document CHEMBL4765342, “Substituted benzothiophene and benzofuran derivatives as a novel class of bone morphogenetic Protein-2 upregulators: Synthesis, anti-osteoporosis efficacies in ovariectomized rats and a zebrafish model, and ADME properties” (Eur J Med Chem, 2020).

One data set addresses T1, Cytochrome P450 1A2 (Homo sapiens, UniProt P05177).
T1 sequence (P05177 whole entry): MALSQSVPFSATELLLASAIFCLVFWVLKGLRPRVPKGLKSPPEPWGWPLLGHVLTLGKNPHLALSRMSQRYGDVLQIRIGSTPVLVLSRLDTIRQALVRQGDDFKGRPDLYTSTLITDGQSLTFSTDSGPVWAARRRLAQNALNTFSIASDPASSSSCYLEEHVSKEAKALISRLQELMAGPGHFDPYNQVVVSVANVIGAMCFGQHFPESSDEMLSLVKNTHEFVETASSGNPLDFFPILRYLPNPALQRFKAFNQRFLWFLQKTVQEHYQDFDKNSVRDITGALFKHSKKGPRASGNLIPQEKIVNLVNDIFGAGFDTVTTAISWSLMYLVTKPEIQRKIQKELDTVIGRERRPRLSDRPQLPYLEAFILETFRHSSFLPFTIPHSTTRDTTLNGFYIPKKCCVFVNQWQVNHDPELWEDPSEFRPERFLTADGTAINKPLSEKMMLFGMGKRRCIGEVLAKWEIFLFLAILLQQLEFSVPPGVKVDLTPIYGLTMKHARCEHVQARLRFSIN
In words: Inhibition of CYP1A2 in human liver microsomes using phenacetin as substrate incubated for 5 mins followed by NADPH addition and measured after 20 mins by LC-MS/MS analysis. The class given is ADME. The procedure, abridged:
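Human liver microsomes at 0.2 mg/mL mixed with probe substrates, preincubated 5 min at 37 °C. Reaction started with NADPH and run 20 min at 37 °C in a shaking bath. Quenched, held at -20 °C for 1 h, centrifuged, and the supernatant analysed by LC/MS/MS. Assay validated with specific inhibitors for each isoform.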

Data set [1] can be described thus: Initial concentration in Sprague-Dawley rat at 2 mg/kg, iv by LC-MS/MS analysis. It counts as ADME, organism-based. To be noted: in vivo. The method in brief:
(§1)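 SD rats dosed iv or intragastrically. Plasma (50 µL) was mixed with diclofenac internal standard (50 ng/mL, 300 µL), vortexed, centrifuged at 4 °C, and the supernatant analysed by LC/MS/MS against spiked standard and QC curves. Noncompartmental parameters calculated; mean ± SD, n = 3 (bioavailability excepted).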

A short description of data set [2]: Toxicity in BALB/c mouse assessed as inflammatory infiltration in liver at 50 to 100 mg/kg, ig administered for 14 days. The conditions noted are these: in vivo, po, 336 h, dose 50-100 mg/kg, time 14 day. The class given is organism-based. The method in brief:
(§2)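 BALB/c mice, 10 per group, gavaged daily for 14 days at 50 or 100 mg/kg; blank control group included. Hair, behaviour and neurological signs (fremitus, convulsion, spasm, gait disturbance) were observed. At day 14, mice were weighed and given routine blood tests and serum biochemistry (ALT, AST, urea, creatinine; n = 10). Liver and kidney were examined on paraffin-embedded histology sections.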

Data set [3] is described as follows: Renal toxicity in BALB/c mouse assessed as effect on serum creatinine level at 50 to 100 mg/kg, ig administered for 14 days. The class given is organism-based. To be noted: in vivo, po, 336 h, dose 50-100 mg/kg, time 14 day. The procedure, abridged: as §2
The nature of data set [4]: Toxicity in BALB/c mouse assessed as hepatocyte necrotic foci at 50 to 100 mg/kg, ig administered for 14 days. It counts as organism-based. The conditions noted are these: in vivo, po, 336 h, dose 50-100 mg/kg, time 14 day. The procedure, abridged:
as §2

A further data set addresses Cytochrome P450 2C9 (Homo sapiens, UniProt P11712). Kind of data set: Inhibition of CYP2C9 in human liver microsomes using diclofenac as substrate incubated for 5 mins followed by NADPH addition and measured after 20 mins by LC-MS/MS analysis. The class given is ADME.
The nature of data set [5]: AUC (0 to t) in Sprague-Dawley rat at 2 mg/kg, iv by LC-MS/MS analysis. The class given is ADME, organism-based. Also on record: dose 2 mg/kg. To be noted: in vivo. The method in brief:
(§3)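 The acid metabolite of the parent ester was dosed directly to Sprague-Dawley rats, iv or intragastrically (n=3). Plasma (50 µL) was spiked with 5 µL DMSO, extracted with 300 µL acetonitrile containing 50 ng/mL diclofenac internal standard, then vortexed and centrifuged at 4 °C. Supernatant was quantified by LC/MS/MS against plasma calibration standards and QCs. AUC came from noncompartmental analysis.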

Data set [6] can be described thus: Hepatotoxicity in BALB/c mouse assessed as effect on serum ALT level at 50 to 100 mg/kg, ig administered for 14 days. The class given is toxicity, organism-based. The conditions noted are these: in vivo, po, 336 h, dose 50-100 mg/kg, time 14 day. The method in brief:
as §2

Data set [7] can be described thus: Half life in Sprague-Dawley rat at 10 mg/kg, po by LC-MS/MS analysis. The class given is ADME, organism-based. To be noted: in vivo. The procedure, abridged: as §1
A further data set deals with Cytochrome P450 2D6 (Homo sapiens, UniProt P10635). In words: Inhibition of CYP2D6 in human liver microsomes using dextromethorphan as substrate incubated for 5 mins followed by NADPH addition and measured after 20 mins by LC-MS/MS analysis. (Liver microsomes are a subcellular fraction often used to study metabolism.)
Cytochrome P450 2D6, sequence (P10635 whole entry): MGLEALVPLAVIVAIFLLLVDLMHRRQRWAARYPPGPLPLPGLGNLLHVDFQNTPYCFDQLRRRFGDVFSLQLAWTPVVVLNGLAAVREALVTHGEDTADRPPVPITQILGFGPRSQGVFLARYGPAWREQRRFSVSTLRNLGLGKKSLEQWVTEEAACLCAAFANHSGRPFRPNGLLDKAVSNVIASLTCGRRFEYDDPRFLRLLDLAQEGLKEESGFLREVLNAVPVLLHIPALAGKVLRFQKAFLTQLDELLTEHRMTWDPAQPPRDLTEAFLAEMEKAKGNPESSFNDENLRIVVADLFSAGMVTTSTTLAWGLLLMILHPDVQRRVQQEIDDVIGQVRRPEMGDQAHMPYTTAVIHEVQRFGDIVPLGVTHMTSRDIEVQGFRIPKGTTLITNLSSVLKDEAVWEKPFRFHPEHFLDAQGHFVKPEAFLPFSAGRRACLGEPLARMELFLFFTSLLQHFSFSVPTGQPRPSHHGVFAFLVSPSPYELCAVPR
A short description of data set [8]: AUC (0 to infinity) in Sprague-Dawley rat at 2 mg/kg, iv by LC-MS/MS analysis. The conditions noted are these: in vivo. Details: route intravenous, time infinity, dose 2 mg/kg. It counts as ADME, organism-based. The method in brief:
as §3

Data set [9] can be described thus: Toxicity in BALB/c mouse assessed as muscle spasm at 50 to 100 mg/kg, ig administered for 14 days. It counts as organism-based. To be noted: in vivo, po, 336 h, dose 50-100 mg/kg, time 14 day. The procedure, abridged: as §2

Usually IC50 stands for the concentration at which inhibition is half-maximal. Read a high IC50 as a need for much substance. The term AUC(0-t) denotes exposure summed from dosing to a finite time, without extrapolation to infinity. A high value points to more exposure. A word on the half-life: it is the time in which the quantity being followed falls by half. A high value points to slow decline. One may read the AUC(0-inf) as total exposure, with the tail of the curve extrapolated. The low end stands for less exposure, the high end for more exposure.

Each structure is given as a SMILES string.

Cytochrome P450 2C9, sequence (P11712 whole entry): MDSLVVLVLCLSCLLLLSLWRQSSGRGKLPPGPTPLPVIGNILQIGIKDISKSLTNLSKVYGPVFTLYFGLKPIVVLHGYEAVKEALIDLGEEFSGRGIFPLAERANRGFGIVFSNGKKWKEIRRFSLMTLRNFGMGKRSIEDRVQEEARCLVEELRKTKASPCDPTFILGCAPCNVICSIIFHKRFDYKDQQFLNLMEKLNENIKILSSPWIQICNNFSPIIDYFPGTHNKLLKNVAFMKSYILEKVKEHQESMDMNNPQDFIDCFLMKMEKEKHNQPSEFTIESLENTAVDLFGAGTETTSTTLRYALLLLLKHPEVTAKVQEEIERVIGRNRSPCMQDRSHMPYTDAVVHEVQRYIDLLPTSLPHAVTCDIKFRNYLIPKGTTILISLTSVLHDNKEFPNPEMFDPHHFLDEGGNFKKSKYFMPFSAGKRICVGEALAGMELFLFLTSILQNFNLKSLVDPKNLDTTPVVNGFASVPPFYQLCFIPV

`COc1ccc2cc(C(=O)NCCN(C)C)oc2c1.CS(=O)(=O)O`: the figures for the 50% inhibitory concentration (IC50) against Cytochrome P450 1A2, at Cytochrome P450 2C9 and against Cytochrome P450 2D6 were greater than 10 µM, greater than 10 µM and 7.84 µM, respectively. In data set [1], this compound displayed a C0 of 17.2 ng/mL. Also, the Activity result was “Toxic” in [2]; “Non-Toxic” in [3]; “Toxic” in data set [4]; “Non-Toxic” in data set [6]; “Non-Toxic” in [9]. This compound also displayed an exposure AUC(0-t) in data set [5] of 59.5 ng·h/mL. In data set [7], this compound had a half-life of 4.53 h. The AUC(0-inf) in [8] turned out to be 69 ng·h/mL.
